Test results reported in ChEMBL document CHEMBL3576834, “Antipodal crambescin A2 homologues from the marine sponge Pseudaxinella reticulata. Antifungal structure-activity relationships” (2015).
Converted amounts (≈) assume the structure as drawn.

Legend:
Cryptococcus gattii = experiment: Antifungal activity against Cryptococcus neoformans var. gattii after 48 hrs by microbroth dilution method; format: functional, Cryptococcus bacillisporus
Procedure, shortened: (§1)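 Microbroth dilution in Antibiotic Medium #3. Test agent in DMSO serially diluted 2-fold across 12 wells. Overnight yeast cultures diluted to OD 0.01−0.02 and added to the wells, final volume 200 μL. Incubated at 35 °C for 48 h, then growth read as OD at 600 nm.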

Candida albicans = experiment: Antifungal activity against Candida albicans ATCC 14503 after 48 hrs by microbroth dilution method; format: functional; details: ATCC 14503, 48 h; procedure, shortened: as §1
Nakaseomyces glabratus = experiment: Antifungal activity against Candida glabrata after 48 hrs by microbroth dilution method; format: functional; procedure, shortened: as §1
Pichia kudriavzevii = experiment: Antifungal activity against Candida krusei after 48 hrs by microbroth dilution method; format: functional; procedure, shortened: as §1
Staphylococcus aureus = experiment: Antibacterial activity against Staphylococcus aureus at 80 ug by disk diffusion method; format: functional; details: read-out: IZ

| SMILES | MIC50 (Cryptococcus gattii) | MIC90 (Cryptococcus gattii) | MIC50 (Candida albicans) | MIC90 (Candida albicans) | MIC50 (Nakaseomyces glabratus) | MIC90 (Nakaseomyces glabratus) | MIC50 (Pichia kudriavzevii) | MIC90 (Pichia kudriavzevii) | zone of inhibition at 80 µg/disc (Staphylococcus aureus) |
| --- | --- | --- | --- | --- | --- | --- | --- | --- | --- |
| C[C@@H]1[C@H](O)[C@@H](C)/C=C/C=C/C=C/C=C/C=C/C=C/C=C/[C@H](O[C@@H]2O[C@H](C)[C@@H](O)[C@H](N)[C@@H]2O)C[C@@H]2O[C@](O)(C[C@@H](O)C[C@@H](O)[C@H](O)CC[C@@H](O)C[C@@H](O)CC(=O)O[C@H]1C)C[C@H](O)[C@H]2C(=O)O [AMPHOTERICIN B] | 0.055 µM (≈ 0.0508 µg/mL) | 0.12 µM (≈ 0.111 µg/mL) | 0.037 µM (≈ 0.0342 µg/mL) | 0.29 µM (≈ 0.268 µg/mL) | 0.098 µM (≈ 0.0906 µg/mL) | 0.25 µM (≈ 0.231 µg/mL) | 0.17 µM (≈ 0.157 µg/mL) | 0.23 µM (≈ 0.213 µg/mL) | – |
| CCCCCCCC[C@H]1NC(=N)N2CCCC2=C1C(=O)OCCCCNC(=N)N | 0.85 µM (≈ 0.346 µg/mL) | 2.2 µM (≈ 0.894 µg/mL) | 14 µM (≈ 5.69 µg/mL) | 26 µM (≈ 10.6 µg/mL) | – | – | – | – | – |
| CCCCCCC[C@H]1NC(=N)N2CCCC2=C1C(=O)OCCCCNC(=N)N | 1.2 µM (≈ 0.471 µg/mL) | 2.3 µM (≈ 0.903 µg/mL) | 22 µM (≈ 8.64 µg/mL) | 32 µM (≈ 12.6 µg/mL) | – | – | – | – | – |
| CCCCC[C@H]1NC(=N)N2CCCC2=C1C(=O)OCCCCNC(=N)N | 2.5 µM (≈ 0.911 µg/mL) | 4.9 µM (≈ 1.79 µg/mL) | 39 µM (≈ 14.2 µg/mL) | 49 µM (≈ 17.9 µg/mL) | 17 µM (≈ 6.2 µg/mL) | 41 µM (≈ 14.9 µg/mL) | 34 µM (≈ 12.4 µg/mL) | 59 µM (≈ 21.5 µg/mL) | 8 mm |
| CCCCCCCCC[C@H]1NC(=N)N2CCCC2=C1C(=O)OCCCCNC(=N)N | 1.1 µM (≈ 0.463 µg/mL) | 2.6 µM (≈ 1.09 µg/mL) | 11 µM (≈ 4.63 µg/mL) | 22 µM (≈ 9.25 µg/mL) | 6.1 µM (≈ 2.57 µg/mL) | 27 µM (≈ 11.4 µg/mL) | 11 µM (≈ 4.63 µg/mL) | 24 µM (≈ 10.1 µg/mL) | – |
